Data from ChEMBL document CHEMBL1151735, “Further studies with the 2-amino-1,3-thiazol-4(5H)-one class of 11beta-hydroxysteroid dehydrogenase type 1 inhibitors: reducing pregnane X receptor activity and exploring activity in a monkey pharmacodynamic model” (J Med Chem, 2008).

Tests used:
[1] = molecular target: T1, 11-beta-hydroxysteroid dehydrogenase 1 (Homo sapiens, UniProt P28845); test: Inhibition of human recombinant 11beta-HSD1 expressed in Escherichia coli using [3H]cortisone by scintillation proximity assay
[2] = molecular target: T1, 11-beta-hydroxysteroid dehydrogenase 1; test: Inhibition of human 11beta-HSD1 expressed in CHO cells assessed as conversion of cortisone to cortisol by ELISA; format: cell-based
[3] = molecular target: T2, Nuclear receptor subfamily 1 group I member 2 (Homo sapiens, UniProt O75469); test: Transactivation of human PXR transfected in HEK cells at 20 uM by luciferase reporter gene assay relative to 12.5 uM rifampin; format: cell-based; details: hek293, 20 µM
T2 sequence (O75469 whole entry): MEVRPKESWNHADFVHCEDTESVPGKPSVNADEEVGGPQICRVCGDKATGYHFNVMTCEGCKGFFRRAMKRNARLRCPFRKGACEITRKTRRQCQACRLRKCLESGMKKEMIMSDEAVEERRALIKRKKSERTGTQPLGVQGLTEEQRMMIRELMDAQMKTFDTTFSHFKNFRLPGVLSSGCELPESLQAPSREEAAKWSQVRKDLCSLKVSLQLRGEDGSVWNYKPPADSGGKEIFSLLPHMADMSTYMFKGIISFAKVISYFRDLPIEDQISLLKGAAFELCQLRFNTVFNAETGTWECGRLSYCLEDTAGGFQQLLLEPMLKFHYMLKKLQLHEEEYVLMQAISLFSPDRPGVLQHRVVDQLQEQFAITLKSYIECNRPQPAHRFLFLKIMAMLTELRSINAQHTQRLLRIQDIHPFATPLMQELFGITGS
Summary of the method: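 HEK cells transfected with human PXR fused to a firefly luciferase reporter. Luciferase activity is expressed as percent of the 12.5 µM rifampin response. Run in triplicate; SEM reported.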

[4] = molecular target: T3, 11-beta-hydroxysteroid dehydrogenase type 2 (Homo sapiens, UniProt P80365); test: Inhibition of human 11beta-HSD2 expressed in CHO cells using [3H]cortisol by scintillation proximity assay; format: cell-based
T3 sequence (P80365 whole entry): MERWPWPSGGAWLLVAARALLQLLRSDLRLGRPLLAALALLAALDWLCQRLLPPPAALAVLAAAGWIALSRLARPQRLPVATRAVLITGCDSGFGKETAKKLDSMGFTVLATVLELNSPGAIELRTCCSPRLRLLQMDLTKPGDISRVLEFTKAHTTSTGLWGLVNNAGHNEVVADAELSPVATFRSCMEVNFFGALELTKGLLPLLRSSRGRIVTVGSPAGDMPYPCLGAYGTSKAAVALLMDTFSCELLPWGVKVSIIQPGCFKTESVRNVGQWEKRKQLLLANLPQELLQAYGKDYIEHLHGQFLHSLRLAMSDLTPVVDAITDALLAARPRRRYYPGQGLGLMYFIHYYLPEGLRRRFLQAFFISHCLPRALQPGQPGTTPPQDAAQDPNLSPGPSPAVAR
Summary of the method: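 Human 11β-HSD2 from CHO cells with [3H]cortisol 3 nM and NAD+ 300 µM, in 0.1 M sodium phosphate pH 7.6. 1 h at room temperature, then stopped with 18β-glycyrrhetinic acid. Anticortisol antibody and antimouse SPA beads added for 30 min; radiometric read-out.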

T1 sequence (P28845 whole entry): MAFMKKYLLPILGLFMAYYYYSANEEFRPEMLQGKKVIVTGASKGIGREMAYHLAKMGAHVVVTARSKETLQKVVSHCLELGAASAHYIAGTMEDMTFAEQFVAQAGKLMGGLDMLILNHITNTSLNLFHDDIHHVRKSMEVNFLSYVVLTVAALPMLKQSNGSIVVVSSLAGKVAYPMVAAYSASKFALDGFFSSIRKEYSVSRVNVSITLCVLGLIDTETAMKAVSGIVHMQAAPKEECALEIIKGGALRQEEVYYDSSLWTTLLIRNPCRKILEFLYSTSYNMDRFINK

Compound | Ki [1] [nM] | IC50 [2] [nM] | Activity [3] [%] | IC50 [4] [nM]
C[C@H](NC1=NC(=O)C(C)(C(C)(C)O)S1)c1ccccc1Cl (stereo partly drawn) | 26 | 18 | 63 | > 10000
C[C@H](NC1=NC(=O)C(C)(C(C)(C)O)S1)c1ccccc1C(F)(F)F (stereo partly drawn) | 25 | 43 | 43 | > 10000
CC(C(=O)N[C@H]1C2CC3CC1C[C@](O)(C3)C2)N1CCN(c2ccc(C(F)(F)F)cn2)CC1 (stereo partly drawn) |  | 5 |  | 
C[C@H](NC1=NC(=O)C(C)(C(C)(C)O)S1)c1ccc(F)cc1 (stereo partly drawn) | 65 | 51 | 10 | > 10000
